Published values pooled from the literature.
Lines come from different studies, so protocols differ.

Structure (SMILES) | test system | conditions | measurement | value
COc1ccc([C@@H](O)c2cc(-c3ncnc4cc(N5CCOCC5)ccc34)c(F)cc2Cl)nn1 | human, plasma | oral, 250 mg, single dose, patients | Cmax | 2380 ng/mL
CC(C)C[C@H](NC(=O)[C@@H]1COCCCCCC(=O)NCC(=O)N2CCC[C@H]2C(=O)N1)C(=O)[C@@]1(C)CO1 | Caco-2 | 10 µM, 2 h, pH 7.4 | efflux ratio | ~22
CC(C)NCC(O)COc1cccc2ccccc12 (stereo not shown) | Caco-2 | 5 µM, 2 h | efflux ratio | 0.72
CCOc1ccc(N(C)S(=O)(=O)c2cc(Cl)sc2C(=O)Nc2cc(Cl)cc(C(=O)O)c2)cc1OC | male C57BL/6 mouse, brain | intraperitoneal, 10 mg/kg | Tmax | 15 min
N#C[C@@]12C[C@@H]1[C@@H](n1cnc3c(N[C@@H](C4CCC4)C4CC4)nc(I)nc31)[C@H](O)[C@@H]2O | Caco-2 | – | efflux ratio | 2.76
CNC(=O)n1ccc2cc(Oc3ccnc(NC(=O)c4ccc(C5CCN(CCO)CC5)cc4)c3)c(OCCOC)cc21 | human, plasma | oral, 35 mg, healthy volunteers | Cmax | 7.28 ng/mL
Cc1c(N(C)C)ccc2cc(C(=O)NS(=O)(=O)c3ccccc3-c3ccccc3)oc12 | Caco-2 | 2 µM, 2 h, pH 7.2 | efflux ratio | 0.7
C[C@H]1O[C@@H](O[C@H]2[C@@H](O)C[C@H](O[C@H]3[C@@H](O)C[C@H](O[C@H]4CC[C@@]5(C)[C@H](CC[C@@H]6[C@@H]5C[C@@H](O)[C@]5(C)[C@@H](C7=CC(=O)OC7)CC[C@]65O)C4)O[C@@H]3C)O[C@@H]2C)C[C@H](O)[C@@H]1O | Caco-2 | 5 µM, 2 h | efflux ratio | 50.7
Nc1ncn([C@H]2C[C@H](O)[C@@H](CO)O2)c(=O)n1 | female C57BL/6 mouse, plasma | intravenous, 0.4 mg/kg | Tmax | 4.98 min
CN1CC[C@@H](c2c(O)cc(O)c3c(=O)cc(-c4ccc(C(F)(F)F)cc4Cl)oc23)[C@@H]1CO | human, plasma | oral, 200 mg, patients | Cmax | 398 ng/mL
C=CS(=O)(=O)c1ccc(Nc2nc(OCC3CCCCC3)c3nc[nH]c3n2)cc1 | male BALB/c mouse, plasma | intravenous, 20 mg/kg, single dose | Tmax | 4.8 min
CCOC(=O)c1cc(Cl)cc(NC(=O)c2sc(Cl)cc2S(=O)(=O)N(C)c2ccc(OCC)c(OC)c2)c1 | male C57BL/6 mouse, brain | intraperitoneal, 10 mg/kg | Tmax | 15 min
Cn1cc(Nc2nc(N)nc(-c3cccc(-n4ccc5cc(C6CC6)cc(F)c5c4=O)c3CO)n2)cn1 | human, plasma | oral, 25 mg, single dose, fasted, suspension | Cmax | 219 ng/mL
CCN1CCN(Cc2ccc(NC(=O)c3ccc(C)c(NC(=O)c4cncc(-c5cccs5)c4)c3)cc2C(F)(F)F)CC1 | mouse, plasma | intraperitoneal, 10 mg/kg, single dose | Tmax | 30 min
CC(C(=O)Nc1c(F)cccc1F)N1CCN(c2ccccc2)CC1 (stereo not shown) | female C57BL/6 mouse, plasma | intraperitoneal, 10 mg/kg, single dose | Tmax | 15 min
Cc1c(C(=O)O)ccc2c3n(nc12)[C@@H]1[C@H](C3)N(CC2CC2)[C@@]2(C(=O)Nc3cc(Cl)ccc32)[C@H]1c1cccc(Cl)c1F | female minipig, plasma | intravenous | Vd | 0.94 L/kg
